In ChEMBL document CHEMBL4622977, “A CNS-Targeting Prodrug Strategy for Nuclear Receptor Modulators” (J Med Chem, 2020):
Active and inactive are the calls of the source. No cut-off for these calls is given here.

Columns and labels:
[1] = AUC (0.5 to 6 hrs) in C57BL/6 mouse serum at 9.14 umol/kg, ip by LC-MS/MS analysis; assay type: ADME, organism-based; set-up: time upper 6 hr, dose 9.14 umol/kg, time lower 0.5 hr, route intraperitoneal; details: in vivo
In short: (§1)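 Male wild-type C57BL/6 mice (8−10 weeks, n=3 per time point) received parent drug or equimolar prodrug at […] i.p. in DMSO. Brain and serum were collected at 0.5, 2 and 6 h. Parent acid was quantified by LC-MS/MS against vehicle-tissue standard curves with d₆-sobetirome internal standard. AUC0.5–6 h was computed from the time course; mean ± SEM.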

[2] = tested on: Mus musculus; test: In vivo agonist activity at PPAR in C57BL/6 mouse assessed upregulation of Pgc1-alpha gene expression at 9.14 umol/kg, ip administered once daily for 7 days by Trizol reagent based RT-qPCR analysis; assay type: functional, organism-based
In short: (§2)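 Male C57BL/6 mice (n=5) were dosed once daily for 7 days i.p. with parent drug at […], equimolar prodrug, or vehicle. The vehicle was 1:1:8 Kolliphor:NMP:water. Target gene expression was compared between groups per tissue by 2-tailed unpaired t test.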

[3] = Renal toxicity in C57BL/6 mouse assessed effect on Fasn gene expression in kidney at 9.14 umol/kg, ip administered once daily for 7 days by Trizol reagent based RT-qPCR analysis; assay type: organism-based; details: in vivo, 168 h; in short: as §2
[4] = mouse, in vivo, ip
[5] = in vivo; details: C57BL/6, mouse, brain/serum, ip, 9.14 umol/kg
[6] = AUC (0.5 to 6 hrs) in C57BL/6 mouse brain assessed as bexarotene level at 9.14 umol/kg, ip by LC-MS/MS analysis; assay type: ADME, organism-based; set-up: dose 9.14 umol/kg, time 0.5-6 hr, route intraperitoneal; details: in vivo, BLD = below limit of detection; in short: as §1
[7] = AUC (0.5 to 6 hrs) in C57BL/6 mouse serum assessed as bexarotene level at 9.14 umol/kg, ip by LC-MS/MS analysis; assay type: ADME, organism-based; set-up: dose 9.14 umol/kg, time 0.5-6 hr, route intraperitoneal; details: in vivo; in short: as §1
[8] = Prodrug conversion in C57BL/6 mouse brain assessed as bexarotene level at 9.14 umol/kg, ip measured after 1 hr in presence of FAAH inhibitor PF-3845 by LC-MS/MS analysis; assay type: ADME, organism-based; details: in vivo
In short: (§3)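 Male C57BL/6 mice (n=3) received PF-3845 at 1 mg/kg i.p., then prodrug at […] i.p. 1 h later; comparators received prodrug alone. Vehicle was DMSO. Whole brain was taken 1 h after prodrug and homogenized in water with d₆-sobetirome internal standard. It was extracted with EtOAc/MeCN and parent acid was measured by LC-MS/MS; mean ± SEM, 2-tailed unpaired t test.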

[9] = AUC (0.5 to 6 hrs) in C57BL/6 mouse brain assessed as 2-(4-(4-hydroxy-3-isopropyl-5-((4-nitrophenyl)ethynyl)-benzyl)-3,5-dimethylphenoxy)acetic acid level at 9.14 umol/kg, ip by LC-MS/MS analysis; assay type: ADME, organism-based; set-up: time upper 6 hr, time lower 0.5 hr, dose 9.14 umol/kg, route intraperitoneal; details: in vivo; in short: as §1
[10] = AUC (0.5 to 6 hrs) in C57BL/6 mouse serum assessed as 2-(4-(4-hydroxy-3-isopropyl-5-((4-nitrophenyl)ethynyl)-benzyl)-3,5-dimethylphenoxy)acetic acid level at 9.14 umol/kg, ip by LC-MS/MS analysis; assay type: ADME, organism-based; set-up: time 0.5-6 hr, dose 9.14 umol/kg, route intraperitoneal; details: in vivo; in short: as §1
[11] = Brain to serum concentration ratio, Kp of the compound in C57BL/6 mouse assessed as 2-(4-(4-hydroxy-3-isopropyl-5-((4-nitrophenyl)ethynyl)-benzyl)-3,5-dimethylphenoxy)acetic acid level at 9.14 umol/kg, ip by LC-MS/MS analysis; assay type: ADME, organism-based
In short: (§4)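 Brain-to-serum ratio Kp was calculated from brain and serum parent-drug AUC0.5–6 h (ng/g*h). These AUCs came from male C57BL/6 mice (n=3 per time point) given parent drug or equimolar prodrug at […] i.p. in DMSO, sampled at 0.5, 2 and 6 h. Parent acid was quantified by LC-MS/MS with d₆-sobetirome internal standard.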

[12] = Prodrug conversion in C57BL/6 mouse brain assessed as 2-(4-(4-hydroxy-3-isopropyl-5-((4-nitrophenyl)ethynyl)-benzyl)-3,5-dimethylphenoxy)acetic acid level at 9.14 umol/kg, ip measured after 1 hr in presence of FAAH inhibitor PF-3845 by LC-MS/MS analysis; assay type: ADME, organism-based; details: in vivo; in short: as §3
[13] = AUC (0.5 to 6 hrs) in C57BL/6 mouse brain assessed as GW501516 level at 9.14 umol/kg, ip by LC-MS/MS analysis; assay type: ADME, organism-based; set-up: time 0.5-6 hr, dose 9.14 umol/kg, route intraperitoneal; details: in vivo; in short: as §1
[14] = AUC (0.5 to 6 hrs) in C57BL/6 mouse serum assessed as GW501516 level at 9.14 umol/kg, ip by LC-MS/MS analysis; assay type: ADME, organism-based; set-up: dose 9.14 umol/kg, time upper 6 hr, time lower 0.5 hr, route intraperitoneal; details: in vivo; in short: as §1
[15] = Brain to serum concentration ratio, Kp of the compound in C57BL/6 mouse assessed as GW501516 level at 9.14 umol/kg, ip by LC-MS/MS analysis; assay type: ADME, organism-based; in short: as §4
[16] = Prodrug conversion in C57BL/6 mouse brain assessed as GW501516 level at 9.14 umol/kg, ip measured after 1 hr in presence of FAAH inhibitor PF-3845 by LC-MS/MS analysis; assay type: ADME, organism-based; details: in vivo; in short: as §3
[17] = AUC (0.5 to 6 hrs) in C57BL/6 mouse brain assessed as tesaglitazar level at 9.14 umol/kg, ip by LC-MS/MS analysis; assay type: ADME, organism-based; set-up: time upper 6 hr, dose 9.14 umol/kg, time lower 0.5 hr, route intraperitoneal; details: in vivo; in short: as §1
[18] = AUC (0.5 to 6 hrs) in C57BL/6 mouse serum assessed as tesaglitazar level at 9.14 umol/kg, ip by LC-MS/MS analysis; assay type: ADME, organism-based; set-up: time lower 0.5 hr, dose 9.14 umol/kg, time upper 6 hr, route intraperitoneal; details: in vivo; in short: as §1
[19] = Brain to serum concentration ratio, Kp of the compound in C57BL/6 mouse assessed as tesaglitazar level at 9.14 umol/kg, ip by LC-MS/MS analysis; assay type: ADME, organism-based; in short: as §4
[20] = Prodrug conversion in C57BL/6 mouse brain assessed as tesaglitazar level at 9.14 umol/kg, ip measured after 1 hr in presence of FAAH inhibitor PF-3845 by LC-MS/MS analysis; assay type: ADME, organism-based; details: in vivo; in short: as §3

CCO[C@@H](Cc1ccc(OCCc2ccc(OS(C)(=O)=O)cc2)cc1)C(=O)O [TESAGLITAZAR]
AUC [1]: 2107 ng·h/g
Activity [2]: inactive
Activity [3]: Toxic
AUC [4]: 7.3 ng·h/g
Kp [5]: 0.004

O=C(O)Cc1cc(I)c(Oc2ccc(O)c(I)c2)c(I)c1 [TIRATRICOL]
AUC [1]: 5108 ng·h/g

C=C(c1ccc(C(=O)NC)cc1)c1cc2c(cc1C)C(C)(C)CCC2(C)C
AUC [6]: Bld
AUC [7]: 4.933 ng·h/g
Drug metabolism [8]: Metabolite_Notdetected

CCCc1c(OCCCSc2ccc(CC(=O)O)cc2Cl)ccc2c(C(F)(F)F)noc12
AUC [1]: 2140 ng·h/g
AUC [4]: 67.35 ng·h/g
Kp [5]: 0.03

CNC(=O)COc1cc(C)c(Cc2cc(C#Cc3ccc([N+](=O)[O-])cc3)c(O)c(C(C)C)c2)c(C)c1
AUC [9]: 73.8 ng·h/g
AUC [10]: 49.5 ng·h/g
Kp [11]: 1.5
Drug metabolism [12]: Metabolite_Notdetected

CNC(=O)COc1ccc(SCc2sc(-c3ccc(C(F)(F)F)cc3)nc2C)cc1C
AUC [13]: 146.3 ng·h/g
AUC [14]: 2705 ng·h/g
Kp [15]: 0.054
Drug metabolism [16]: Metabolite_Detected

Cc1cc(SCc2sc(-c3ccc(C(F)(F)F)cc3)nc2C)ccc1OCC(=O)O [GW501516]
AUC [1]: 2330 ng·h/g
AUC [4]: 41.8 ng·h/g
Kp [5]: 0.018

CCO[C@@H](Cc1ccc(OCCc2ccc(OS(C)(=O)=O)cc2)cc1)C(=O)NC
AUC [17]: 21.9 ng·h/g
AUC [18]: 374.1 ng·h/g
Kp [19]: 0.06
Drug metabolism [20]: Metabolite_Notdetected
Activity [2]: Active
Activity [3]: Non-Toxic
